ChEMBL document CHEMBL4017520, “Discovery, Structure-Activity Relationship, and Antiparkinsonian Effect of a Potent and Brain-Penetrant Chemical Series of Positive Allosteric Modulators of Metabotropic Glutamate Receptor 4” (J Med Chem, 2017)
pEC50: −log10 of the molar value. Values after ≈ are worked out from the molar mass of the structure shown. Values belong to the molecule of their own block, whether it stands above or below them. Active and inactive are the calls of the source. The rule behind the calls is not given here.

What was measured:
[1] = biological target: Metabotropic glutamate receptor 4 (Homo sapiens, UniProt Q14833); assay: Positive allosteric modulation of recombinant human mGlu4 receptor expressed in HEK293 cells co-expressing Gi/Gq assessed as increase in glutamate-induced calcium flux preincubated for 10 mins followed by glutamate addition measured for 3 mins by Fluo4-AM dye based fluorescence assay; format: functional, cell-based; conditions: for pEC50: read-out: EC50; for EC50: hek293
[2] = Drug uptake in Sprague-Dawley rat brain at 10 mg/kg, po after 30 mins post dose administered as single dose by LC-MS/MS analysis; format: ADME, organism-based; conditions: read-out: Drug uptake
Summary of the method: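 Rats given a single oral dose of 10 mg/kg. The first plasma sample was taken at 15 min, and sampling continued to 24 h postdose. Brain was sampled at 30 min. Values are the mean (±SEM) of 3 rats.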

[3] = Drug uptake in Sprague-Dawley rat brain at 10 mg/kg, po after 60 mins post dose administered as single dose by LC-MS/MS analysis; format: ADME, organism-based; conditions: read-out: Drug uptake
Summary of the method: (§1)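 Rats given a single oral dose of 10 mg/kg. Brain concentrations were measured at 30, 60 and 90 min postdose, and brain AUC0–inf was determined. Values are the mean of three rats. Lower limit of quantification was 1 ng/mL.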

[4] = Drug uptake in Sprague-Dawley rat brain at 10 mg/kg, po after 90 mins post dose administered as single dose by LC-MS/MS analysis; format: ADME, organism-based; conditions: read-out: Drug uptake; summary of the method: as §1
[5] = biological target: Metabotropic glutamate receptor 1 (Homo sapiens) (UniProt Q13255); assay: Negative allosteric modulation of human mGlu1 receptor expressed in HEK293 cells co-expressing Gi/Gq assessed as reduction in EC20/EC80 glutamate-induced intracellular calcium level preincubated for 10 mins followed by glutamate addition measured for 3 mins by Fluo4-AM dye based fluorescence assay; format: functional, cell-based
Summary of the method: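 HEK-293 cells transiently expressing human mGluR1 with a Gα15, Gqi9 or GqTOP G protein for calcium read-out; Fluo4-AM loaded. Compound added 10 min, then EC80 glutamate, fluorescence recorded 3 min; concentration–response over 20 concentrations, duplicate, three independent experiments.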

[6] = Thermodynamic solubility of the compound in water; format: physicochemical; conditions: read-out: Therm_solubility
Summary of the method: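 Thermodynamic solubility measured in milli-Q water.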

Sequence of Metabotropic glutamate receptor 4 (Q14833 whole entry): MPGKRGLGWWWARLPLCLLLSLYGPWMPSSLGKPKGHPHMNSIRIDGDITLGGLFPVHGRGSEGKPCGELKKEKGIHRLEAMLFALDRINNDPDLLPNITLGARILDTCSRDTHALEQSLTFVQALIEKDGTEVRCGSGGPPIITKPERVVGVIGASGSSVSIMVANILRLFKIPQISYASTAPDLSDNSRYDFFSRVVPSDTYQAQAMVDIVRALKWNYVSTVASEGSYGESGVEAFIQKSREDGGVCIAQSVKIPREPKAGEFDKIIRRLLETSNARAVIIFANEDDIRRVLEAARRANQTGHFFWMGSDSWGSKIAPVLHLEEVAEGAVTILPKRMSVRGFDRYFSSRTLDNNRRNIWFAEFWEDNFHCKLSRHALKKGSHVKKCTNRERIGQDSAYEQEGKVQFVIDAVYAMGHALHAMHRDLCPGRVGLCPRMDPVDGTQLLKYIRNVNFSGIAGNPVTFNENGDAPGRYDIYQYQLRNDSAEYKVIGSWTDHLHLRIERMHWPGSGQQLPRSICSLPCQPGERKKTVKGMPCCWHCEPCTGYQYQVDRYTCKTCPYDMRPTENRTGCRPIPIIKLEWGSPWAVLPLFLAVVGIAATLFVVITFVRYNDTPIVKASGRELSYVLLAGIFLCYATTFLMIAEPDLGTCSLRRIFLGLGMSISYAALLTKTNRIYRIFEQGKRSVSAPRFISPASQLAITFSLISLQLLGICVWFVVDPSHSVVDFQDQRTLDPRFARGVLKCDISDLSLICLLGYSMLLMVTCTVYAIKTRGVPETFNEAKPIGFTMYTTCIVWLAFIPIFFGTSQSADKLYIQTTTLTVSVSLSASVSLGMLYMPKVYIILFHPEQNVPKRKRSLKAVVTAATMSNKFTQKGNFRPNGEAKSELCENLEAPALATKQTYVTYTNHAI
Sequence of Metabotropic glutamate receptor 1 (Homo sapiens) (Q13255 19-1194 limits assumed): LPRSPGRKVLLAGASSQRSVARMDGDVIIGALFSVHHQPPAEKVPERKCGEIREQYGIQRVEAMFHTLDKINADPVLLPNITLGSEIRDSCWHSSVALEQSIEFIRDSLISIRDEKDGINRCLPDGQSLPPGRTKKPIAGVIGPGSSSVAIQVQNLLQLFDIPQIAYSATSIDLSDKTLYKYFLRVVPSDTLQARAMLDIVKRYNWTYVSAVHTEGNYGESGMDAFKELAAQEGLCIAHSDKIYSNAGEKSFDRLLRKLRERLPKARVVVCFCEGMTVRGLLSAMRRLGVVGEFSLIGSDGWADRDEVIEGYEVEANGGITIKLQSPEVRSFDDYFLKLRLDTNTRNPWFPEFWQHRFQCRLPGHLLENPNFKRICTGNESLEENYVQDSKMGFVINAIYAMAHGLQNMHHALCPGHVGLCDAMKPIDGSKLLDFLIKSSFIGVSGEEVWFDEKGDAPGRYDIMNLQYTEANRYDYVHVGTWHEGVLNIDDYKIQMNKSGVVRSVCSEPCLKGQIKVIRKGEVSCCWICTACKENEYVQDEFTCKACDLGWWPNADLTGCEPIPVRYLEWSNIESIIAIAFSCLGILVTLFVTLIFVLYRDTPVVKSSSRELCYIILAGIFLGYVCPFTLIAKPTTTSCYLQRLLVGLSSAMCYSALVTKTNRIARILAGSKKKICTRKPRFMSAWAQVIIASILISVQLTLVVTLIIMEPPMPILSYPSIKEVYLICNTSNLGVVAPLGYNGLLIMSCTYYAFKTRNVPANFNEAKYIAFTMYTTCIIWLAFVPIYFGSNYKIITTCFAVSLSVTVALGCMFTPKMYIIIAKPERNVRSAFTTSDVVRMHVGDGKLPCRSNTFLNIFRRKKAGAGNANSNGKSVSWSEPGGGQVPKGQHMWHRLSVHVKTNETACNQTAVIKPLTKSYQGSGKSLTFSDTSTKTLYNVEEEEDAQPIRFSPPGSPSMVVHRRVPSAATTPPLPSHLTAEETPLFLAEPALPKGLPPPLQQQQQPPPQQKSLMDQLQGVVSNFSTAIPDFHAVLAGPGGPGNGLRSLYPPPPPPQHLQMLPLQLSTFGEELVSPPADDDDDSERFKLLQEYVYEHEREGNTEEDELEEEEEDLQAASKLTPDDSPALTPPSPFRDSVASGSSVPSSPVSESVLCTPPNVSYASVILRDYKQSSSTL

- pEC50 [1]: 8.40
- concentration at 0.5 h [2]: 33.4 ng/g
- concentration at 1 h [3]: 26.7 ng/g
SMILES: O/N=c1\cc(-c2cc3sccc3cn2)oc2ccc(OC3CN(c4cccnc4)C3)cc12

- pEC50 [1]: 7.05
- concentration at 0.5 h [2]: 239 ng/g
- concentration at 1.5 h [4]: 194 ng/g
- concentration at 1 h [3]: 207 ng/g
SMILES: O/N=c1\cc(-c2cc3sccc3cn2)oc2ccc(OCCN3CCC(F)(F)CC3)cc12

- pEC50 [1]: 6.55
SMILES: O/N=c1\cc(-c2cn3cccc3cn2)oc2ccccc12

- pEC50 [1]: 8.22
- concentration at 0.5 h [2]: 10.7 ng/g
- concentration at 1 h [3]: 6.5 ng/g
SMILES: CC(=O)N1CCC(COc2ccc3oc(-c4cc5sccc5cn4)c/c(=N\O)c3c2)CC1

- EC50 [1]: Not Active
SMILES: Cc1cc(C)n2cnc(-c3c/c(=N\O)c4ccccc4o3)cc12

- pEC50 [1]: 5.52
SMILES: COCCOc1ccc2/c(=N/O)cc(-c3cc4ccccc4cn3)oc2c1

- pEC50 [1]: 5.86
SMILES: COc1ccc2oc(-c3cc4ccccc4cn3)c/c(=N\O)c2c1

- pEC50 [1]: 6.97
- concentration at 0.5 h [2]: 157 ng/g
- concentration at 1.5 h [4]: 100 ng/g
- concentration at 1 h [3]: 201 ng/g
SMILES: O/N=c1\cc(-c2cc3sccc3cn2)oc2ccc(CCCN3CCC(F)(F)CC3)cc12

- pEC50 [1]: 5.28
SMILES: CN1CCN(CCCNc2ccc3oc(-c4cc5ccccc5cn4)c/c(=N\O)c3c2)CC1

- EC50 [1]: Not Active
SMILES: O/N=c1\cc(-c2ccc3ccccc3n2)oc2ccccc12

- pEC50 [1]: 5.76
SMILES: O/N=c1\cc(-c2cc3ccccc3cn2)oc2cc(CCc3ccccc3)ccc12

- Activity [5]: Active
SMILES: O=C(Nc1ccccc1)[C@]12C[C@H]1/C(=N\O)c1ccccc1O2

- pEC50 [1]: 6.00
SMILES: O/N=c1\cc(-c2cc3ccccc3cn2)oc2ccc(C3CC3)cc12

- pEC50 [1]: 5.76
SMILES: O/N=c1\cc(-c2cc3ccccc3cn2)oc2cc(Br)ccc12

- pEC50 [1]: 6.07
SMILES: Cn1ccc2cc(-c3c/c(=N\O)c4ccccc4o3)ncc21

- pEC50 [1]: 6.80
- solubility thermodynamic [6]: 16.3 µM (≈ 5.73 µg/mL)
SMILES: COCCOc1ccc2oc(-c3cc4cccn4cn3)c/c(=N\O)c2c1

- pEC50 [1]: 7.30
SMILES: O/N=c1\cc(-c2cc3cc[nH]c3cn2)oc2ccccc12

- pEC50 [1]: 7.77
- concentration at 0.5 h [2]: 20 ng/g
- concentration at 1 h [3]: 9.5 ng/g
SMILES: O/N=c1\cc(-c2cc3sccc3cn2)oc2ccc(O[C@@H]3CCN(c4ccncn4)C3)cc12

- EC50 [1]: Not Active
SMILES: O/N=c1\cc(-c2ccn3ccnc3c2)oc2ccccc12

- pEC50 [1]: 7.30
- concentration at 0.5 h [2]: 3.4 ng/g
- concentration at 1 h [3]: 2.3 ng/g
SMILES: O/N=c1\cc(-c2cc3cccn3cn2)oc2ccc(OCCCc3cccnc3)cc12

- pEC50 [1]: 6.70
SMILES: O/N=c1\cc(-c2cc3sccc3cn2)oc2ccccc12

- pEC50 [1]: 6.62
SMILES: O/N=c1\cc(-c2cc3ncccc3cn2)oc2ccccc12

- EC50 [1]: Not Active
SMILES: O=c1cc(-c2cc3ccccc3cn2)oc2ccccc12

- pEC50 [1]: 7.72
- concentration at 0.5 h [2]: 77.3 ng/g
- concentration at 1 h [3]: 82.5 ng/g
SMILES: Cc1cc(CCCOc2ccc3oc(-c4cc5cccn5cn4)c/c(=N\O)c3c2)ccn1

- pEC50 [1]: 7.60
- concentration at 0.5 h [2]: 275 ng/g
- concentration at 1.5 h [4]: 137 ng/g
- concentration at 1 h [3]: 197 ng/g
SMILES: O/N=c1\cc(-c2cc3sccc3cn2)oc2ccc(CCCN3CCC(F)(F)C3)cc12

- pEC50 [1]: 5.16
SMILES: O/N=c1\cc(-c2ccc3ncccc3c2)oc2ccccc12

- pEC50 [1]: 6.82
SMILES: O/N=c1\cc(-c2cc3cccn3cn2)oc2ccc(OCCN3CCC(F)(F)CC3)cc12

- pEC50 [1]: 6.89
SMILES: O/N=c1\cc(-c2cc3ccsc3cn2)oc2ccccc12

- pEC50 [1]: 6.51
SMILES: O/N=c1\cc(-c2cc3ccccc3cn2)oc2ccccc12

- EC50 [1]: Not Active
SMILES: O/N=c1\cc(-c2ccc3ccccc3c2)oc2ccccc12

- pEC50 [1]: 7.22
- concentration at 0.5 h [2]: < 1 ng/g
- concentration at 1 h [3]: < 1 ng/g
SMILES: CN1CCCC12CCN(CCOc1ccc3oc(-c4cc5sccc5cn4)c/c(=N\O)c3c1)CC2

- pEC50 [1]: 7.28
- concentration at 1 h [3]: < 1 ng/g
SMILES: O/N=c1\cc(-c2cc3sccc3cn2)oc2ccc(NC3CCN(c4ccncn4)CC3)cc12

- EC50 [1]: Not Active
SMILES: Cc1c(-c2cc3ccccc3cn2)oc2ccccc2/c1=N/O

- pEC50 [1]: 5.61
SMILES: O/N=c1\cc(-c2cc3ccccc3cn2)oc2ccc(C(F)(F)F)cc12

- pEC50 [1]: 4.85
SMILES: O/N=c1\cc(/C=C/c2ccccc2)oc2ccccc12

- pEC50 [1]: 5.77
SMILES: CN1CCN(CCOc2ccc3oc(-c4cc5cccn5cn4)c/c(=N\O)c3c2)CC1

- pEC50 [1]: 7.46
- concentration at 0.5 h [2]: 25.5 ng/g
- concentration at 1 h [3]: 8.8 ng/g
SMILES: CN(C)C(=O)N1CC(Oc2ccc3oc(-c4cc5cccn5cn4)c/c(=N\O)c3c2)C1

- pEC50 [1]: 7.28
- concentration at 0.5 h [2]: < 1 ng/g
- concentration at 1 h [3]: < 1 ng/g
SMILES: CC(=O)N1CC(Oc2ccc3oc(-c4cc5sccc5cn4)c/c(=N\O)c3c2)C1

- pEC50 [1]: 8.00
- concentration at 0.5 h [2]: 24.1 ng/g
- concentration at 1 h [3]: 12.1 ng/g
SMILES: CC(=O)N1CCC(Oc2ccc3oc(-c4cc5cccn5cn4)c/c(=N\O)c3c2)CC1

- pEC50 [1]: 5.90
SMILES: O/N=c1\cc(-c2cc3cnccc3cn2)oc2ccccc12

- pEC50 [1]: < 4.52
SMILES: O/N=c1\cc(-c2cc3ccccc3[nH]2)oc2ccccc12

- EC50 [1]: Not Active
SMILES: O/N=c1\cc(-c2cc3ccccc3cn2)oc2c(Cl)cccc12

- solubility thermodynamic [6]: 10600 µM
SMILES: Cl.O/N=c1\cc(-c2cc3cccn3cn2)oc2ccc(OCCN3CCOCC3)cc12

- EC50 [1]: Not Active
SMILES: Cn1c(-c2c/c(=N\O)c3ccccc3o2)cc2ccccc21

- pEC50 [1]: < 4.52
SMILES: O/N=c1\cc(-c2cc3ccccc3o2)oc2ccccc12

- pEC50 [1]: 6.01
SMILES: Cc1ccc2oc(-c3cc4ccccc4cn3)c/c(=N\O)c2c1

- pEC50 [1]: 5.94
SMILES: COc1ccc2/c(=N/O)cc(-c3cc4ccccc4cn3)oc2c1

- pEC50 [1]: 5.63
SMILES: O/N=c1\cc(-c2cc3cccn3cn2)oc2ccc(OCCN3CCCC3)cc12

- pEC50 [1]: 5.40
SMILES: O/N=c1\cc(-c2cnc3ccccc3c2)oc2ccccc12

- pEC50 [1]: 5.01
SMILES: CN1CCN(CCOc2ccc3oc(-c4cc5ccccc5cn4)c/c(=N\O)c3c2)CC1

- pEC50 [1]: 6.12
SMILES: COCCOc1ccc2oc(-c3cc4ccccc4cn3)c/c(=N\O)c2c1

- pEC50 [1]: 5.79
SMILES: O/N=c1\cc(-c2cc3ccccc3cn2)oc2ccc(OC(F)(F)F)cc12

- EC50 [1]: Not Active
SMILES: CON=c1cc(-c2cc3ccccc3cn2)oc2ccccc12

- pEC50 [1]: 6.78
- concentration at 0.5 h [2]: 2.8 ng/g
- concentration at 1 h [3]: 2.9 ng/g
SMILES: CN(C)C1CCN(CCOc2ccc3oc(-c4cc5cccn5cn4)c/c(=N\O)c3c2)CC1

- EC50 [1]: Not Active
SMILES: O/N=c1\cc(-c2cnc3ccccc3n2)oc2ccccc12

- pEC50 [1]: 7.46
- concentration at 0.5 h [2]: 408 ng/g
- concentration at 1.5 h [4]: 281 ng/g
- concentration at 1 h [3]: 521 ng/g
SMILES: O/N=c1\cc(-c2cc3sccc3cn2)oc2ccc(OCCN3CCOCC3)cc12

- pEC50 [1]: 6.16
SMILES: O/N=c1\cc(-c2cc3ccccc3cn2)oc2ccc(Br)cc12

- pEC50 [1]: 8.40
- concentration at 0.5 h [2]: 7.4 ng/g
- concentration at 1 h [3]: < 1 ng/g
SMILES: Cc1ncccc1N1CCC(Cc2ccc3oc(-c4cc5sccc5cn4)c/c(=N\O)c3c2)CC1

- EC50 [1]: Not Active
SMILES: O/N=c1\cc(-c2cc3ccccc3s2)oc2ccccc12

- pEC50 [1]: 6.96
- solubility thermodynamic [6]: 0.2 µM (≈ 0.0555 µg/mL)
SMILES: O/N=c1\cc(-c2cc3cccn3cn2)oc2ccccc12
